The text below walks through data of ChEMBL document CHEMBL3414425, “Synthesis and biological evaluation of new imidazo[2,1-b][1,3,4]thiadiazole-benzimidazole derivatives” (Eur J Med Chem, 2015).

Data set [1] deals with Salmonella typhi. Put plainly: Antibacterial activity against Salmonella typhi at 0.5 mg/ml incubated for 18 hrs by well plate technique. Format: functional, Salmonella enterica subsp. enterica serovar Typhi. To be noted: for zone of inhibition at 500 µg/mL: Salmonella enterica, read-out: DIZ; for diameter of the inhibition zone (DIZ): Salmonella enterica subsp. enterica serovar Typhi. Summed up:
(§1)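 Well diffusion on nutrient agar; strains kept on nutrient agar at 37 °C, grown statically in nutrient broth 18-24 h at 37 °C, diluted in saline, 0.1 ml spread per plate. Compounds in DMSO at 1 and 0.5 mg/mL added to cork-bored wells; 18 h at 37 °C. Inhibition zone diameter measured, DMSO value subtracted; triplicate; streptomycin reference.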

Data set [2] in a line: Cytotoxicity against African green monkey Vero cells assessed as growth inhibition at 62.5 ug/ml after 72 hrs by MTT assay. Format: cell-based. The following applies: chlorocebus sabaeus, read-out: GI. The gist of the method:
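Vero cells grown in MEM + 10% FBS at 37 °C, 5% CO2. Seeded ~10,000 cells/well, 24 h to a partial monolayer. Compounds in DMSO diluted in MEM + 2% FBS (1 mg/ml stock, two-fold dilutions) for 72 h. MTT 3 h, formazan dissolved in propanol, A540. % inhibition = 100 − (mean OD test/mean OD control × 100).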

In data set [3] the test system is Escherichia coli. Put plainly: Antibacterial activity against Escherichia coli at 1 mg/ml incubated for 18 hrs by well plate technique. Format: functional. To be noted: for zone of inhibition at 1000 µg/mL: read-out: DIZ. The gist of the method:
(§2)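 Bacteria kept on nutrient agar at 37 °C, grown statically in nutrient broth (start ~10-100 cfu/mL) at 37 °C for 18-24 h. Suspensions diluted in saline and spread on nutrient agar, then wells cut with a cork borer. Compound in DMSO at 1 or 0.5 mg/mL added to wells, 37 °C, 18 h. Inhibition zone diameter measured minus DMSO value; triplicate; streptomycin standard.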

For data set [4], the system named is Pseudomonas aeruginosa. Put plainly: Antibacterial activity against Pseudomonas aeruginosa at 1 mg/ml incubated for 18 hrs by well plate technique. Format: functional. To be noted: for zone of inhibition at 1000 µg/mL: read-out: DIZ. Summed up: as §2
Data set [5] deals with Aspergillus flavus. The data set can be described thus: Antifungal activity against Aspergillus flavus at 1 mg/ml incubated for 3 days. Format: functional. The following applies: for zone of inhibition at 1000 µg/mL: 72 h, read-out: IZ. Summed up: (§3)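 Well plate method on potato dextrose agar. Fungal stock suspended in distilled water with Tween 80 and swabbed over plates. Samples in DMSO at 1 and 0.5 mg/mL added to wells, incubated 25 °C for 3 days, then scored for inhibition zones; fluconazole standard.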

The test system of data set [6] is Salmonella typhi. Put plainly: Antibacterial activity against Salmonella typhi at 1 mg/ml incubated for 18 hrs by well plate technique. To be noted: for zone of inhibition at 1000 µg/mL: Salmonella enterica, read-out: DIZ; for diameter of the inhibition zone (DIZ): Salmonella enterica subsp. enterica serovar Typhi. Format: functional, Salmonella enterica subsp. enterica serovar Typhi. The gist of the method: as §1

Data set [7] concerns Staphylococcus aureus. Put plainly: Antibacterial activity against Staphylococcus aureus at 0.5 mg/ml incubated for 18 hrs by well plate technique. Format: functional. To be noted: for zone of inhibition at 500 µg/mL: read-out: DIZ. The gist of the method: as §2
For data set [8], the system named is Staphylococcus aureus. Put plainly: Antibacterial activity against Staphylococcus aureus at 1 mg/ml incubated for 18 hrs by well plate technique. To be noted: for zone of inhibition at 1000 µg/mL: read-out: DIZ. It is filed as functional. The gist of the method:
as §2

The test system of data set [9] is Chrysosporium keratinophilum. The data set can be described thus: Antifungal activity against Chrysosporium keratinophilum at 1 mg/ml incubated for 3 days. It is filed as functional. To be noted: for zone of inhibition at 1000 µg/mL: 72 h, read-out: IZ. The gist of the method: as §3
The nature of data set [10]: Antioxidant activity assessed as DPPH radical scavenging activity incubated for 10 mins by UV-visible spectrometry. Format: physicochemical. Summed up:
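DPPH free-radical scavenging; absorbance read at 517 nm against a methanol blank. % scavenging = (A control − A sample)/A control × 100.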

Data set [11] deals with Mycobacterium tuberculosis. Put plainly: Antitubercular activity against Mycobacterium tuberculosis H37Rv ATCC 27294/XDR-TB incubated for 28 days by agar dilution method. The following applies: 672 h. It is filed as functional. Summed up:
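Agar dilution: two-fold dilutions in Middlebrook 7H11 agar with OADC. Inoculum from fresh 7H11/OADC slants adjusted to 1 mg/mL wet weight in 0.05% Tween 80 saline, diluted 10^-2 (~10⁷ cfu/mL); 5 µL spotted per tube. Incubated 37 °C; MIC, lowest concentration fully inhibiting growth, read after 28 days, in triplicate.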
In general terms: In agar dilution, organisms are placed on agar that contains the substance at set levels.

Data set [12] deals with Aspergillus flavus. The data set can be described thus: Antifungal activity against Aspergillus flavus at 0.5 mg/ml incubated for 3 days. Format: functional. The following applies: for zone of inhibition at 500 µg/mL: 72 h, read-out: IZ. Summed up: as §3
For data set [13], the system named is Candida albicans. The data set can be described thus: Antifungal activity against Candida albicans at 1 mg/ml incubated for 3 days. It is filed as functional. To be noted: for zone of inhibition at 1000 µg/mL: 72 h, read-out: IZ. The gist of the method:
as §3

The subject of data set [14] is Escherichia coli. Put plainly: Antibacterial activity against Escherichia coli at 0.5 mg/ml incubated for 18 hrs by well plate technique. It is filed as functional. To be noted: for zone of inhibition at 500 µg/mL: read-out: DIZ. The gist of the method: as §2
The subject of data set [15] is Pseudomonas aeruginosa. The data set can be described thus: Antibacterial activity against Pseudomonas aeruginosa at 0.5 mg/ml incubated for 18 hrs by well plate technique. Format: functional. To be noted: for zone of inhibition at 500 µg/mL: read-out: DIZ. Summed up: as §2
The subject of data set [16] is Candida albicans. The data set can be described thus: Antifungal activity against Candida albicans at 0.5 mg/ml incubated for 3 days. It is filed as functional. To be noted: for zone of inhibition at 500 µg/mL: 72 h, read-out: IZ. Summed up: as §3
For data set [17], the system named is Chrysosporium keratinophilum. The data set can be described thus: Antifungal activity against Chrysosporium keratinophilum at 0.5 mg/ml incubated for 3 days. It is filed as functional. The following applies: for zone of inhibition at 500 µg/mL: 72 h, read-out: IZ. The gist of the method:
as §3

≈ marks a conversion by molar mass, not a printed value. Calls of active or inactive are those of the source. No cut-off for these calls is given here.

One may read the MIC as the lowest concentration found to suppress growth. `Cc1nn2c(-c3nc4cc(Cl)ccc4[nH]3)c(-c3ccc(Cl)cc3)nc2s1`: the zone of inhibition at 500 µg/mL in data set [1] amounted to 2 mm; in data set [7] it was 2 mm; in data set [12], 1 mm; in data set [14], 2 mm; in [15], 1 mm; in data set [16], 2 mm. Moreover, the zone of inhibition at 500 µg/mL in [17] stood at 3 mm. For the same compound, in data set [2], the inhibition at 72 h, 62.5 ug/ml was found to be 7.12%. Further, the zone of inhibition at 1000 µg/mL is 4 mm in data set [3]; 4 mm in [4]; 3 mm in data set [5]; 4 mm in data set [6]; 3 mm in [8]; 5 mm in data set [9]. Besides, the zone of inhibition at 1000 µg/mL in data set [13] was found to be 4 mm. Besides, the “inhibition (INH)” value in data set [10] came out at 78.8%. The compound also returned an MIC in data set [11] of 3.12 µg/mL (≈ 7.81 µM).
`Cc1ccc(-c2nn3c(-c4nc5ccccc5[nH]4)c(-c4ccc(Cl)cc4)nc3s2)cc1`: the zone of inhibition at 500 µg/mL in [1] worked out at 2 mm; in [7], 2 mm; in [14], 2 mm; in [15], 3 mm. Moreover, the inhibition at 72 h, 62.5 ug/ml in data set [2] came out at 13.3%. Moreover, the zone of inhibition at 1000 µg/mL was 4 mm in data set [3], 6 mm in data set [4], 4 mm in data set [6] and 3 mm in data set [8]. Further, the “inhibition zone (IZ)” value in [5], in data set [9], in data set [12], in data set [13], in data set [16] and in [17] was “inactive” in each case. Besides, in data set [10], the “inhibition (INH)” value was 18.8%. This compound also gave an MIC in [11] of 3.12 µg/mL (≈ 7.07 µM).
For `Cc1ccc(-c2nn3c(-c4nc5cc([N+](=O)[O-])ccc5[nH]4)c(-c4ccc(F)cc4)nc3s2)cc1`, the zone of inhibition at 500 µg/mL in data set [1] worked out at 1 mm; in data set [7], 2 mm; in data set [12], 2 mm; in data set [14] it was 2 mm; in [15], 2 mm; in data set [16] it was 2 mm. Also, the zone of inhibition at 500 µg/mL in [17] worked out at 2 mm. The inhibition at 72 h, 62.5 ug/ml in data set [2] worked out at 10.5%. The zone of inhibition at 1000 µg/mL in data set [3] came out at 4 mm; in [4], 3 mm; in data set [5] it was 5 mm; in data set [6], 4 mm; in data set [8] it was 4 mm; in data set [9], 4 mm. The zone of inhibition at 1000 µg/mL in [13] was determined as 5 mm. In [10], the “inhibition (INH)” value worked out at 22.3%. Also, 6.25 µg/mL (≈ 13.3 µM) was the least that counted as inhibitory in [11] (MIC).
With `Cc1ccc(-c2nc3sc(-c4ccc(Cl)cc4)nn3c2-c2nc3cc([N+](=O)[O-])ccc3[nH]2)cc1`, the “diameter of the inhibition zone (DIZ)” value in data set [1], in [3], in data set [4], in data set [6], in data set [7] and in [8] was “inactive” in each case. Besides, the “diameter of the inhibition zone (DIZ)” value in data set [14] and in data set [15] was “inactive” throughout. For the same compound, the inhibition at 72 h, 62.5 ug/ml in data set [2] was determined as 8.85%. The “inhibition zone (IZ)” value in [5], in [9], in [12], in data set [13], in data set [16] and in data set [17] was “inactive” each time. Also, in data set [10], the “inhibition (INH)” value is recorded as 26.3%. This compound registered an MIC in data set [11] of 6.25 µg/mL (≈ 12.8 µM).
With `Cc1ccc(-c2nn3c(-c4nc5cc(Cl)ccc5[nH]4)c(-c4ccc(Cl)cc4)nc3s2)cc1`, the “diameter of the inhibition zone (DIZ)” value in data set [1] and in [6] was “inactive” each time. Moreover, in data set [2], the inhibition at 72 h, 62.5 ug/ml worked out at 7.4%. Moreover, the zone of inhibition at 1000 µg/mL came out at 4 mm in [3]; 3 mm in data set [4]; 5 mm in data set [5]; 5 mm in [8]; 3 mm in data set [9]; 6 mm in data set [13]. In addition, the zone of inhibition at 500 µg/mL is 3 mm in [7]; 2 mm in data set [12]; 2 mm in [14]; 2 mm in data set [15]; 4 mm in data set [16]; 1 mm in [17]. The “inhibition (INH)” value in data set [10] worked out at 65.7%. For the same compound, inhibition of growth in data set [11] (MIC) required 3.12 µg/mL (≈ 6.56 µM).
Take `COc1ccc(-c2nc3sc(C)nn3c2-c2nc3ccccc3[nH]2)cc1`: the “diameter of the inhibition zone (DIZ)” value in data set [1], in data set [3], in [4], in data set [6], in data set [7] and in data set [8] was “inactive” in each case. Besides, the “diameter of the inhibition zone (DIZ)” value in [14] and in data set [15] was “inactive” throughout. Further, the inhibition at 72 h, 62.5 ug/ml in data set [2] worked out at 7.1%. Further, the “inhibition zone (IZ)” value in [5], in [9], in data set [12], in [13], in [16] and in data set [17] was “inactive” each time. Besides, in data set [10], the “inhibition (INH)” value came out at 21.4%. This compound also yielded an MIC in data set [11] of 6.25 µg/mL (≈ 17.3 µM).
